Measured values reported in ChEMBL document CHEMBL3817843, “Understanding Oxadiazolothiazinone Biological Properties: Negative Inotropic Activity versus Cytochrome P450-Mediated Metabolism” (J Med Chem, 2016).

Assays:
Liver microsome = test: Stability in human liver microsomes at 1 uM after 2 to 60 mins by LC-MS analysis in absence of NADPH
[1] = Half life in human liver microsomes assessed as CYP-mediated compound degradation at 1 uM by LC-MS analysis
Left cardiac atrium [2] = test: Negative inotropic activity in potassium depolarized guinea pig left atrium assessed as reduction in developed tension after 30 mins; assay type: functional; details: Cavia porcellus, 0.5 h
Summary of the method: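 Guinea pig left atria electrically driven at 1 Hz. EC50 taken from log concentration−response curves by Litchfield and Wilcoxon probit analysis, n = 6−7. Not calculated when the maximum effect was below 50%.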

Cytochrome P450 1A2 = target: T1, Cytochrome P450 1A2 (Homo sapiens, UniProt P05177); test: Inhibition of CYP1A2 in human liver microsomes using phenacetin as substrate after 30 mins by LC-MS analysis
T1 sequence (P05177 whole entry): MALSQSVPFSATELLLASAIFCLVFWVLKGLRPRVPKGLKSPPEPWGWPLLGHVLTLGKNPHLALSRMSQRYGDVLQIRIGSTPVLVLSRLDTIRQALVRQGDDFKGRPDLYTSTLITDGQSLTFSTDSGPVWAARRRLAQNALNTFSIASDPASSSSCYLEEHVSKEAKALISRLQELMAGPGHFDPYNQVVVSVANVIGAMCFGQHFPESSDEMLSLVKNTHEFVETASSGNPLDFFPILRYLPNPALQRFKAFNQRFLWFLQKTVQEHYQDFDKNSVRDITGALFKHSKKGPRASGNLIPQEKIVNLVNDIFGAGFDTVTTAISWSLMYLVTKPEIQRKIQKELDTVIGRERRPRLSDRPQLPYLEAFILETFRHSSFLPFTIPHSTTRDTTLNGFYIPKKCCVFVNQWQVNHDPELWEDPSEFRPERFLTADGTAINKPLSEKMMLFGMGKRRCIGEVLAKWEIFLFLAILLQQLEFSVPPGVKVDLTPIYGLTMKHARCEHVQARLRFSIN

Cytochrome P450 2C19 = Cytochrome P450 2C19 (Homo sapiens, UniProt P33261); test: Inhibition of CYP2C19 in human liver microsomes using (S)-mephenytoin as substrate after 40 mins by LC-MS analysis
in vitro = details: human, liver microsomes
Left cardiac atrium [3] = test: Negative inotropic activity in potassium depolarized guinea pig left atrium assessed as reduction in developed tension at 10^-6 M after 30 mins; assay type: functional, Cavia porcellus; set-up: scale not given: the % may be the effect or the level left
[4] = Relaxant activity in potassium depolarized guinea pig ileum longitudinal smooth muscle assessed as inhibition of calcium-induced contraction after 30 mins; assay type: functional, tissue-based; details: Cavia porcellus, 0.5 h
Aorta [5] = test: Vasorelaxant activity in potassium depolarized guinea pig aorta assessed as inhibition of calcium-induced contraction at 10^-4 M after 30 mins; assay type: functional, Cavia porcellus; set-up: scale not given: the % may be the effect or the level left
Summary of the method: (§1)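 Guinea pig aortic strips depolarized with K+ (80 mM). Calcium-induced contraction measured; inhibition expressed as percent change from control, n = 3−5.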

Cytochrome P450 2D6 = Cytochrome P450 2D6 (Homo sapiens, UniProt P10635); test: Inhibition of CYP2D6 in human liver microsomes using dextromethorphan as substrate after 10 mins by LC-MS analysis
Right cardiac atrium = test: Negative chronotropic activity in potassium depolarized guinea pig right atrium assessed as reduction in atrial rate at 50 uM after 30 mins; assay type: functional, Cavia porcellus; set-up: scale not given: the % may be the effect or the level left
[6] = Relaxant activity in potassium depolarized guinea pig ileum longitudinal smooth muscle assessed as inhibition of calcium-induced contraction at 0.05 uM after 30 mins; assay type: functional, Cavia porcellus; set-up: scale not given: the % may be the effect or the level left
Cytochrome P450 2C9 = Cytochrome P450 2C9 (Homo sapiens, UniProt P11712); test: Inhibition of CYP2C9 in human liver microsomes using tolbutamide as substrate after 20 mins by LC-MS analysis
Left cardiac atrium [7] = test: Negative inotropic activity in potassium depolarized guinea pig left atrium assessed as reduction in developed tension at 10^-5 M after 30 mins; assay type: functional, Cavia porcellus; set-up: scale not given: the % may be the effect or the level left
Left cardiac atrium [8] = test: Potency index, ratio of diltiazem EC50 to compound EC50 for negative inotropic activity against potassium depolarized guinea pig left atrium
Aorta [9] = test: Vasorelaxant activity in potassium depolarized guinea pig aorta assessed as inhibition of calcium-induced contraction at 50 uM after 30 mins; assay type: functional, Cavia porcellus; set-up: scale not given: the % may be the effect or the level left; summary of the method: as §1
[10] = Relaxant activity in potassium depolarized guinea pig ileum longitudinal smooth muscle assessed as inhibition of calcium-induced contraction at 10^-5 M after 30 mins; assay type: functional, Cavia porcellus; set-up: scale not given: the % may be the effect or the level left
Left cardiac atrium [11] = test: Negative inotropic activity in potassium depolarized guinea pig left atrium assessed as reduction in developed tension at 5 uM after 30 mins; assay type: functional, Cavia porcellus; set-up: scale not given: the % may be the effect or the level left

Sequence of Cytochrome P450 2D6 (P10635 whole entry): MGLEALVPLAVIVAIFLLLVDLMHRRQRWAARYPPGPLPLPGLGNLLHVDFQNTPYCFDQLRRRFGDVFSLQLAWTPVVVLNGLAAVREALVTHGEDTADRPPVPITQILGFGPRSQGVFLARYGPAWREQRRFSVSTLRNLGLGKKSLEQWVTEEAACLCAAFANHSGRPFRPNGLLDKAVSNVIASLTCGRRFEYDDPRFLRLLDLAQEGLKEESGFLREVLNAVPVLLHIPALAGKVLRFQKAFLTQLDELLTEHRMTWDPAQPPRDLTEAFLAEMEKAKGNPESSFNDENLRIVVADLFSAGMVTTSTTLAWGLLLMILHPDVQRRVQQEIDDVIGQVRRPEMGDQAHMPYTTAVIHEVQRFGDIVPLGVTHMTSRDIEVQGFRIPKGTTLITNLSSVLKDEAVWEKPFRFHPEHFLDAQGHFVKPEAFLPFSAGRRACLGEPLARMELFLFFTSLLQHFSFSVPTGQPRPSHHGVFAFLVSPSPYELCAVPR
Sequence of Cytochrome P450 2C9 (P11712 whole entry): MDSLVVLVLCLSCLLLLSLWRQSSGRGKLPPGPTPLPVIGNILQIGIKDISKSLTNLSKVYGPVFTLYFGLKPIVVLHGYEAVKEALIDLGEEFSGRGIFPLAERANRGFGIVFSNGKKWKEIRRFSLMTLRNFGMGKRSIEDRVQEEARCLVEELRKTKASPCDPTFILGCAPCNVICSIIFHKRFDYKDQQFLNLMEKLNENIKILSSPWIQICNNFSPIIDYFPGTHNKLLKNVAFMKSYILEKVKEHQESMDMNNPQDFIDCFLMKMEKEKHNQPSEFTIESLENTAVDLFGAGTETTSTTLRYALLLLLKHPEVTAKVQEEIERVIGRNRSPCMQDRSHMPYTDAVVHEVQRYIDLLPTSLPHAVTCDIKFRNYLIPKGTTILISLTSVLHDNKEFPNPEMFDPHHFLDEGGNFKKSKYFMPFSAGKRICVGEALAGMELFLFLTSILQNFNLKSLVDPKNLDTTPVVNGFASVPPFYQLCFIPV
Sequence of Cytochrome P450 2C19 (P33261 whole entry): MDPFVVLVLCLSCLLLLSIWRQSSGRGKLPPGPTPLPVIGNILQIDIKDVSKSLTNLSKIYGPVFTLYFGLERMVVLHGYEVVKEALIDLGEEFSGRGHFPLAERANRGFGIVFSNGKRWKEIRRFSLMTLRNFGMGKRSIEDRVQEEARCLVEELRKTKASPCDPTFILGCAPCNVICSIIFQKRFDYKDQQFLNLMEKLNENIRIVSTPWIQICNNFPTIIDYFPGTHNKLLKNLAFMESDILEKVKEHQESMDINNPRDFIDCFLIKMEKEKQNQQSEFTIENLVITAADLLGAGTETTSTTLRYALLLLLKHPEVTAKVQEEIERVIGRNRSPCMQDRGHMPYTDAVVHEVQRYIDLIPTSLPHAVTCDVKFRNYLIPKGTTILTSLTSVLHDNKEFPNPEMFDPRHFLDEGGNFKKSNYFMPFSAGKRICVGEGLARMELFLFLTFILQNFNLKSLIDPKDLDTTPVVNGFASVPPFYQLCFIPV

Stability (Liver microsome) | half-life at 1 µM [1] | EC50 (Left cardiac atrium [2]) | IC50 (Cytochrome P450 1A2) | IC50 (Cytochrome P450 2C19) | microsomal CLint at 1 µM (in vitro) | IC50 [4] | IC50 (Cytochrome P450 2D6) | IC50 (Cytochrome P450 2C9) | SMILES | Activity (Left cardiac atrium [3]) | Activity (Aorta [5]) | Activity (Right cardiac atrium) | Activity [6] | Activity (Left cardiac atrium [7]) | Ratio EC50 (Left cardiac atrium [8]) | Activity (Aorta [9]) | Activity [10] | Activity (Left cardiac atrium [11])
Stable | 6 min | 22 nM | 5200 nM | 2500 nM | 278 µL/min/mg | 17 nM | 12500 nM | 13600 nM | CCOC1(c2ccc(OC)cc2)SC=C(C)n2c1noc2=O (stereo not drawn) | 76% | 29% | 3% | 86% | – | – | – | – | –
– | – | 230 nM | – | – | – | – | – | – | CC1=CSC(O)(c2ccccc2)c2noc(=O)n21 (stereo not drawn) | – | – | 14% | – | 95% | 3.4 | 4% | – | –
– | – | 38 nM | – | – | – | – | – | – | CCOC1(c2cccc(OC)c2)SC=C(C)n2c1noc2=O (stereo not drawn) | – | 31% | 2% | – | – | – | – | 43% | 71%
